# Calls of active or inactive are those of the source. The calls are words filed in the database; no cut-off is given here.
# Legend:
# P3 purinoceptor = assay: Binding activity was evaluated on P3 purinoceptor-like protein from rat brain membranes by using [3H]NECA (40 nM).
# Procedure, shortened: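 Partially purified P3LP: rat brain membranes solubilized in CHAPS, then hydroxylapatite chromatography; A1, A2A, A2B and A3 adenosine receptors and adenotin absent from the preparation.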
# Adenosine receptor A1 = target: T1, Adenosine receptor A1 (Rattus norvegicus, UniProt P25099); assay: Inhibition of [3H]- DPCPX binding to Adenosine A1 receptor ofrat brain membranes
# T1 sequence (P25099 whole entry): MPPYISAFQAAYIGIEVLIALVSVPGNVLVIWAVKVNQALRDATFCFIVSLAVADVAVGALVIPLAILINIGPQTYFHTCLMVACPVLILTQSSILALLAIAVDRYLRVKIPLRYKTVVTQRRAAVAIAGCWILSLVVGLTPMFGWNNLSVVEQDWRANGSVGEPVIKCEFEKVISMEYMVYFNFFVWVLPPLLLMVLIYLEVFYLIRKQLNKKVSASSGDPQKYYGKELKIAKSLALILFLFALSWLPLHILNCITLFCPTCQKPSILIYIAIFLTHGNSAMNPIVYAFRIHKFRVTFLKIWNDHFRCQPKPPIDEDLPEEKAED
# [1] = target: Adenosine receptor A2a (Rattus norvegicus) (UniProt P30543); conditions: Membrane, 100 uM
# Chain of Adenosine receptor A2a (Rattus norvegicus) (P30543 whole entry): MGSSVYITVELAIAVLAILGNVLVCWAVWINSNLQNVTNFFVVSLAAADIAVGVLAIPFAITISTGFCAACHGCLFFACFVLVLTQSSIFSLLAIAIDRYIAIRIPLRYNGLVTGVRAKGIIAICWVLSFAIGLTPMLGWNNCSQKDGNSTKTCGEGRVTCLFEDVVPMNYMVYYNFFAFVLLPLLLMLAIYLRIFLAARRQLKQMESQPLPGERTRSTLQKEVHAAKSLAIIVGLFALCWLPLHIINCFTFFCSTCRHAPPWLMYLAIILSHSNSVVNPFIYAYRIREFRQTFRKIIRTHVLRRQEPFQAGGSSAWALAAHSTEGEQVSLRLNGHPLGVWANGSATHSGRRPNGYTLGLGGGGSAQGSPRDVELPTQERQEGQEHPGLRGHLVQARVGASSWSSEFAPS
# [2] = target: T2, Adenosine receptor A3 (Rattus norvegicus) (UniProt P28647); assay: Inhibition of [125I]AB-MECA (0.15 nM) binding to Adenosine A3 receptor of RBL-2H3 cell membranes; No inhibition at 10 uM; format: cell-based
# T2 sequence (whole entry): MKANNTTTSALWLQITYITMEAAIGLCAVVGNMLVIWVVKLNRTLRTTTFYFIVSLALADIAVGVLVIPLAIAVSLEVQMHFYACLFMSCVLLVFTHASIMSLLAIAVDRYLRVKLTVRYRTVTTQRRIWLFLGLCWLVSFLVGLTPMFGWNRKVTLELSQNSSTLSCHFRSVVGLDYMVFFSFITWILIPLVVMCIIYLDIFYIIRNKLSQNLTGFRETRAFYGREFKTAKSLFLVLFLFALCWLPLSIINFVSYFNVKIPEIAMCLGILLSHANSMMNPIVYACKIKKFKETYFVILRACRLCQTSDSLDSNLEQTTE
# [3] = target: T2, Adenosine receptor A3 (Rattus norvegicus); assay: Inhibition of [125I]AB-MECA (0.15 nM) binding to Adenosine A3 receptor of RBL-2H3 cell membranes; No inhibition at 10 uM
# [4] = target: T3, Adenosine receptor A2b (Rattus norvegicus) (UniProt P29276); assay: Activity against Adenosine A2B receptor as cAMP production in VA-13 cells; No inhibition at 100 uM; format: functional, cell-based
# T3 sequence (whole entry): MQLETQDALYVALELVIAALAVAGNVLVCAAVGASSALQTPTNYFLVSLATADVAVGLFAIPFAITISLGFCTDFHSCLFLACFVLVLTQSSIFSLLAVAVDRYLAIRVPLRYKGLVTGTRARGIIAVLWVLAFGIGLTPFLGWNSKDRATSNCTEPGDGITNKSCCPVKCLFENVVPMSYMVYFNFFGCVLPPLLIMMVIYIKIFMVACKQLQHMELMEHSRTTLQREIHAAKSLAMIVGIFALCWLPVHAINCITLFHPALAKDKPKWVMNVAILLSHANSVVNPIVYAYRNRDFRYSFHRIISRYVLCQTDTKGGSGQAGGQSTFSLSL
# [5] = target: T4, Adenosine receptor A1 (Rattus norvegicus) (UniProt P25099); assay: Inhibition of [3H]- DPCPX binding to Adenosine A1 receptor of rat brain membranes at 10 uM; format: cell membranes; conditions: Membrane
# T4 sequence (whole entry): T1 sequence (P25099 whole entry)
# Procedure, shortened: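 Rat brain membranes labelled with [3H]DPCPX (2 nM) to measure A1 receptor binding; test compound displacement read as percent inhibition at a single concentration.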
SMILES,Ki (P3 purinoceptor),other results
Nc1ncnc2c1ncn2C1O[C@H](CSCc2ccccc2)[C@@H](O)[C@H]1O (stereo not given in full),0.07 µM,–
NC(=O)[C@H]1OC(n2cnc3c(N)ncnc32)[C@H](O)[C@@H]1O (stereo not given in full),0.064 µM,–
C#C[C@H]1OC(n2cnc3c(N)ncnc32)[C@H](O)[C@@H]1O (stereo not given in full),0.28 µM,–
C#C[C@H](O)[C@H]1OC(n2cnc3c(N)ncnc32)[C@H](O)[C@@H]1O (stereo not given in full),0.019 µM,Inhibition (Adenosine receptor A1): 33%; inhibition [1]: 40%; inhibition [2]: inactive
CCNC(=O)[C@H]1O[C@@H](n2cnc3c(N)ncnc32)[C@H](O)[C@@H]1O [NECA],0.037 µM,–
CNC(=O)[C@H]1O[C@@H](n2cnc3c(N)ncnc32)[C@H](O)[C@@H]1O,0.051 µM,–
[N-]=[N+]=NC[C@H]1OC(n2cnc3c(N)ncnc32)[C@H](O)[C@@H]1O (stereo not given in full),0.081 µM,–
N#C[C@H]1OC(n2cnc3c(N)ncnc32)[C@H](O)[C@@H]1O (stereo not given in full),0.064 µM,–
Nc1ncnc2c1ncn2C1O[C@H](CSc2ccccc2)[C@@H](O)[C@H]1O (stereo not given in full),0.054 µM,–
CCCSC[C@H]1OC(n2cnc3c(N)ncnc32)[C@H](O)[C@@H]1O (stereo not given in full),1.1 µM,–
CN(C)C(=O)[C@H]1OC(n2cnc3c(N)ncnc32)[C@H](O)[C@@H]1O (stereo not given in full),21 µM,–
C#C[C@@H](O)[C@H]1OC(n2cnc3c(N)ncnc32)[C@H](O)[C@@H]1O (stereo not given in full),0.45 µM,inhibition [3]: inactive; inhibition [1]: 40%; inhibition [4]: inactive; inhibition [5]: 21%
Nc1ncnc2c1ncn2C1O[C@H](CCl)[C@@H](O)[C@H]1O (stereo not given in full),0.084 µM,–
